One may read the IC50 as the concentration at which inhibition is half-maximal. The Ki is a measure of affinity in units of concentration, obtained from inhibition or displacement. A high value points to weaker binding.

Experiment [1] has as its target GABA-A receptor; anion channel. The experiment in a line: Inhibitory activity at GABA A receptor, measured by the ability to displace [3H]GABA from GABA A receptor in rat brain. The class given is tissue-based.
Experiment [2] in a line: Inhibitory activity by measuring its ability to displace [3H]glycine from glycine receptor in rat brain. The class given is tissue-based.
The target in experiment [3] is Adrenergic receptor alpha. The experiment in a line: Inhibitory activity by measuring its ability to displace [3H]clonidine from alpha-adrenergic receptor in rat brain. The class given is tissue-based.
The target of experiment [4] is GABA-A receptor; anion channel. Briefly: Inhibitory activity at GABA A receptor, measured by the ability to displace [3H]zolpidem from GABA A receptor in rat brain. The experiment is classed as tissue-based.
The next experiment deals with Glutamate NMDA receptor. The experiment in a line: Inhibitory activity by measuring its ability to displace [3H]-MK-801 from glutamate(NMDA) receptor in rat brain. The experiment is classed as tissue-based.
The next experiment deals with Cannabinoid receptor 1 (Rattus norvegicus, UniProt P20272). The experiment in a line: Inhibitory activity, measured by displacement [3H]CP-55940 from cannabinoid receptor (CB1) in rat brain. The experiment is classed as tissue-based.
Experiment [5] can be described thus: Inhibitory activity by measuring its ability to displace [3H]spiperone from dopamine or serotonin 5-HT-1 receptors in rat brain. The experiment is classed as tissue-based.
A short description of experiment [6]: Tested for inhibitory activity by measuring its ability to displace [3H]AMPA from glutamate (non-NMDA) receptor in rat brain. The experiment is classed as tissue-based.
The nature of experiment [7]: Inhibitory activity at GABA B receptor, measured by the ability to displace [3H]baclofen from GABA B receptor in rat brain. The class given is tissue-based.
The target in experiment [8] is GABA-A receptor; anion channel. Briefly: Inhibitory activity at GABA A receptor, measured by the ability to displace [3H]flumazenil from GABA A receptor in rat brain. The class given is tissue-based.
Another experiment has as its target Adrenergic receptor beta (Rattus norvegicus, UniProt P18090+P10608+P26255). Briefly: Inhibitory activity by measuring its ability to displace [125I]pindolol from beta-adrenergic receptor in rat brain. The experiment is classed as tissue-based.
Experiment [9] addresses Adrenergic receptor alpha. Briefly: Inhibitory activity by measuring its ability to displace [3H]WB-4101 from alpha-adrenergic receptor in rat brain. The class given is tissue-based.
In a further experiment the target is Translocator protein (Rattus norvegicus, UniProt P16257). The experiment in a line: Binding affinity against mitochondrial DBI complex (peripheral benzodiazepine receptor) using primary cultures of glial cells. The method, boiled down: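 Glia from cerebella of 8-day-old Sprague–Dawley rat pups, trypsin-dissociated and grown 14 days (~95% astroglia). Cells lysed in 50 mM Hepes pH 7.4, 4 μg protein per tube. Incubated with [3H]4'-chlorodiazepam and competitor for 90 min at 4 °C, then filtered. Nonspecific binding defined with 10 μM 4'-chlorodiazepam. Triplicate competition curves; IC50 by nonlinear regression, converted to Ki (Bylund–Yamamura).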

Experiment [10] addresses T1, Gastrin/cholecystokinin type B receptor (Rattus norvegicus, UniProt P30553).
T1 sequence (P30553 whole entry): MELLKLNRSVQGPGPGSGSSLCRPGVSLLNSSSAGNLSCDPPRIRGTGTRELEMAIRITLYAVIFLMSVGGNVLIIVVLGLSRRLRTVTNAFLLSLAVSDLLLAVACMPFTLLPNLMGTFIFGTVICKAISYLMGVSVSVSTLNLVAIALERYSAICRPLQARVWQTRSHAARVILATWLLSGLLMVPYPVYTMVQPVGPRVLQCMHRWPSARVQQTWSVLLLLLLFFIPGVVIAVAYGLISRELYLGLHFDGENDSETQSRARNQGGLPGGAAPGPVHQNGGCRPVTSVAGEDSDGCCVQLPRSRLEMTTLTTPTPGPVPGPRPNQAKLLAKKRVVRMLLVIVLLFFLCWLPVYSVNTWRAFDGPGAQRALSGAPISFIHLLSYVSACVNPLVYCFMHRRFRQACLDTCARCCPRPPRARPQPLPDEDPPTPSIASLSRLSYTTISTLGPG
Briefly: Inhibitory activity by measuring its ability to displace [3H]L-365260 from cholecystokinin receptor in rat brain. The experiment is classed as tissue-based.

Experiment [11] deals with GABA-A receptor; anion channel. The experiment in a line: Inhibitory activity at GABA A receptor, measured by the ability to displace [35S]TBPS from GABA A receptor in rat brain. The experiment is classed as tissue-based.

Bounds are passed on as bounds.

Sequence of Cannabinoid receptor 1 (P20272 whole entry): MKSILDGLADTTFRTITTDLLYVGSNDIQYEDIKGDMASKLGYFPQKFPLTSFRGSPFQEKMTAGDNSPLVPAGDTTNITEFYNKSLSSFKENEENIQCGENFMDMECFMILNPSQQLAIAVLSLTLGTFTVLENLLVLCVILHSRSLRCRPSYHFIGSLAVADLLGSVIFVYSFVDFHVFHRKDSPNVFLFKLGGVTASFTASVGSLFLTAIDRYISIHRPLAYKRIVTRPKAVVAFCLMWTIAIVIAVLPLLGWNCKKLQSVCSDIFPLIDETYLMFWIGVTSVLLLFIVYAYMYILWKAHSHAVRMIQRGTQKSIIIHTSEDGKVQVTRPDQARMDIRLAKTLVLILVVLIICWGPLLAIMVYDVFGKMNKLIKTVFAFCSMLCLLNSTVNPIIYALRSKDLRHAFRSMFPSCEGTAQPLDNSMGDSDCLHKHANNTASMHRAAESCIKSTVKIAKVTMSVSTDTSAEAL
Sequence of Translocator protein (P16257 whole entry, looked up): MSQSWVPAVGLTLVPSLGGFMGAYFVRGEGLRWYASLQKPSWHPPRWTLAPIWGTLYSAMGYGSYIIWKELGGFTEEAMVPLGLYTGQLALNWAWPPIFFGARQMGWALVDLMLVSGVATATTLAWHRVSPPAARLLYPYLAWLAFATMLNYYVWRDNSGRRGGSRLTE

Consider `CCCCCCN(CCCCCC)C(=S)Cc1c(-c2ccc(F)cc2)[nH]c2ccccc12`, for which the half-maximal inhibitory concentration (IC50) (in [1]; in [2]; in experiment [3]; in experiment [4]; at Glutamate NMDA receptor; at Cannabinoid receptor 1) was over 1000 nM in each case. For the same compound, the IC50 (in experiment [5]; in experiment [6]; in experiment [7]; in [8]; on Adrenergic receptor beta; in [9]) was over 1000 nM each time. The concentration for half-maximal inhibition (IC50) in experiment [10] and in [11] was over 1000 nM in each case. Further, on Translocator protein, the Ki is over 1000 nM.

`Cc1ccc(-c2[nH]c3ccc(C)cc3c2CC(=O)N(C)C)cc1`: the IC50 (in experiment [1]; in experiment [2]; in experiment [3]; in [4]; on Glutamate NMDA receptor; on Cannabinoid receptor 1) was over 1000 nM in each case. The concentration for half-maximal inhibition (IC50) (in [5]; in experiment [6]; in experiment [7]; in experiment [8]; at Adrenergic receptor beta; in [9]) was over 1000 nM in each case. Moreover, the half-inhibitory concentration (IC50) in [10] and in experiment [11] was over 1000 nM throughout. The same compound displayed a Ki on Translocator protein of 150 nM.

On to `CCCN(CCC)C(=O)Cc1c2n(c3ccccc13)CCCc1ccccc1-2`, for which the IC50 (in experiment [1]; in experiment [2]; in experiment [3]; in experiment [4]; on Glutamate NMDA receptor; at Cannabinoid receptor 1) was over 1000 nM each time. Besides, the 50% inhibitory concentration (IC50) (in experiment [5]; in experiment [6]; in [7]; in experiment [8]; on Adrenergic receptor beta; in [9]) was over 1000 nM in each case. The 50% inhibitory concentration (IC50) in experiment [10] and in experiment [11] was over 1000 nM each time. The same compound yielded an inhibition constant (Ki) at Translocator protein of 328 nM.

`CCCN(CCC)C(=O)Cc1c(-c2cccs2)[nH]c2ccccc12`: the IC50 (in experiment [1]; in experiment [2]; in experiment [3]; in experiment [4]; at Glutamate NMDA receptor; on Cannabinoid receptor 1) was over 1000 nM throughout. In addition, the IC50 (in [5]; in experiment [6]; in experiment [7]; in experiment [8]; at Adrenergic receptor beta; in experiment [9]) was over 1000 nM in each case. Moreover, the 50% inhibitory concentration (IC50) in experiment [10] and in [11] was over 1000 nM throughout. This compound showed an inhibition constant Ki on Translocator protein of 304 nM.

For `O=C(Cc1c(-c2ccc(F)cc2)[nH]c2ccccc12)Nc1ccccc1Br`, the 50% inhibitory concentration (IC50) (in experiment [1]; in experiment [2]; in experiment [3]; in [4]; at Glutamate NMDA receptor; on Cannabinoid receptor 1) was over 1000 nM in each case. For the same compound, the IC50 (in experiment [5]; in experiment [6]; in [7]; in [8]; at Adrenergic receptor beta; in experiment [9]) was over 1000 nM in each case. Also, the half-maximal inhibitory concentration (IC50) in experiment [10] and in experiment [11] was over 1000 nM in each case. At Translocator protein, the Ki was 476 nM.

With `CN(C)C(=O)Cc1c(-c2ccccc2)[nH]c2ccccc12`, the IC50 (in experiment [1]; in [2]; in [3]; in [4]; on Glutamate NMDA receptor; at Cannabinoid receptor 1) was over 1000 nM throughout. The IC50 (in experiment [5]; in experiment [6]; in experiment [7]; in [8]; at Adrenergic receptor beta; in [9]) was over 1000 nM in each case. Also, the half-maximal inhibitory concentration (IC50) in experiment [10] and in [11] was over 1000 nM throughout. For the same compound, the Ki on Translocator protein stood at 170 nM.

In the case of `CCCN(CCC)C(=O)Cc1c(-c2cccc(Cl)c2)[nH]c2ccccc12`, the concentration for half-maximal inhibition (IC50) (in [1]; in experiment [2]; in [3]; in [4]; at Glutamate NMDA receptor; at Cannabinoid receptor 1) was over 1000 nM throughout. Also, the IC50 (in [5]; in [6]; in experiment [7]; in experiment [8]; on Adrenergic receptor beta; in experiment [9]) was over 1000 nM in each case. Further, the IC50 in experiment [10] and in experiment [11] was over 1000 nM each time. At Translocator protein, this compound showed a Ki of 678 nM.

As to `CCCCCCN(C)C(=O)Cc1c(-c2ccc(F)cc2)[nH]c2ccccc12`, the IC50 (in experiment [1]; in experiment [2]; in [3]; in experiment [4]; at Glutamate NMDA receptor; at Cannabinoid receptor 1) was over 1000 nM in each case. Further, the half-inhibitory concentration (IC50) (in [5]; in [6]; in experiment [7]; in experiment [8]; at Adrenergic receptor beta; in experiment [9]) was over 1000 nM in each case. The IC50 in experiment [10] and in experiment [11] was over 1000 nM throughout. Further, the affinity at Translocator protein corresponds to a Ki of 135 nM.

Consider `CCN(CC)C(=O)Cc1c(-c2ccccc2)[nH]c2ccccc12`, for which the IC50 (in experiment [1]; in experiment [2]; in experiment [3]; in experiment [4]; on Glutamate NMDA receptor; at Cannabinoid receptor 1) was over 1000 nM in each case. Moreover, the IC50 (in [5]; in [6]; in [7]; in experiment [8]; on Adrenergic receptor beta; in [9]) was over 1000 nM in each case. Besides, the IC50 in experiment [10] and in experiment [11] was over 1000 nM throughout. The compound also gave a Ki at Translocator protein of 156 nM.

In the case of `CCCN(CCC)C(=O)Cc1c(-c2cccs2)[nH]c2ccc(Cl)cc12`, the half-inhibitory concentration (IC50) (in [1]; in [2]; in experiment [3]; in experiment [4]; on Glutamate NMDA receptor; on Cannabinoid receptor 1) was over 1000 nM in each case. Moreover, the IC50 (in experiment [5]; in [6]; in experiment [7]; in experiment [8]; at Adrenergic receptor beta; in experiment [9]) was over 1000 nM in each case. The concentration for half-maximal inhibition (IC50) in [10] and in [11] was over 1000 nM each time. Affinity at Translocator protein was put at a Ki of 78 nM.

In the case of `O=C(Cc1c(-c2ccccc2)[nH]c2ccccc12)N1CCCC1`, the concentration for half-maximal inhibition (IC50) (in experiment [1]; in [2]; in experiment [3]; in [4]; at Glutamate NMDA receptor; at Cannabinoid receptor 1) was over 1000 nM each time. Moreover, the half-inhibitory concentration (IC50) (in experiment [5]; in experiment [6]; in experiment [7]; in [8]; at Adrenergic receptor beta; in experiment [9]) was over 1000 nM throughout. Also, the 50% inhibitory concentration (IC50) in [10] and in experiment [11] was over 1000 nM each time. On Translocator protein, this compound returned a Ki of 338 nM.

Values taken from ChEMBL document CHEMBL1126834, “Chemistry, binding affinities, and behavioral properties of a new class of "antineophobic" mitochondrial DBI receptor complex (mDRC) ligands” (J Med Chem, 1993).
